One series addresses human cathepsin B (Homo sapiens, UniProt P07858). The series is described as follows: Cathepsin B inhibition, fluorogenic substrate Z-Arg-Arg-AMC. To be noted: 1 alone; acetate buffer pH 6.0, cat B 8 nM, 1% DMSO. The format is biochemical. A digest of the protocol:
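Human cathepsin B at 8 nM in 0.4 M acetate buffer (pH 6.0, 4 mM EDTA, 8 mM DTT, final 1% DMSO), with Z-Arg-Arg-AMC at 100 μM. Reactions were run in the dark or after 10 min irradiation of the test compound (250 W tungsten halogen lamp, >395 nm, H2O filter). IC50 came from a sigmoidal fit of activity versus log[inhibitor], with 100% set by the no-inhibitor control.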

The target of the next series is T1, human cathepsin K (Homo sapiens, UniProt P43235).
T1 sequence (P43235 115-329): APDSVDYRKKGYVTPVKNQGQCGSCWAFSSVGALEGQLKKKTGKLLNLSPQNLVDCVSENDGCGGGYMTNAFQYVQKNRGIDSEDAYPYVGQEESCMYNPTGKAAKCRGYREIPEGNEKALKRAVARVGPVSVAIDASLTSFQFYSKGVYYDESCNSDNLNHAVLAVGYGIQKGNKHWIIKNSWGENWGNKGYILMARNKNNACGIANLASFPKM
Kind of series: Cathepsin K inhibition, fluorogenic substrate Z-Gly-Pro-Arg-AMC. The class given is biochemical. To be noted: 1 alone; acetate buffer pH 5.5, cat K 20 nM, 1% DMSO. The method in brief:
(§1)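 Human cathepsin K or L at 20 nM in 0.4 M acetate buffer (pH 5.5, 4 mM EDTA, 8 mM DTT, final 1% DMSO). Substrates at 100 μM were Z-Gly-Pro-Arg-AMC for K and Z-Phe-Arg-AMC for L. Reactions were run in the dark or after 10 min irradiation (250 W tungsten halogen lamp, >395 nm, H2O filter). IC50 came from a sigmoidal fit versus log[inhibitor], with 100% set by the no-inhibitor control.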

Another series concerns the target human cathepsin L (Homo sapiens, UniProt P07711). Kind of series: Cathepsin L inhibition, fluorogenic substrate Z-Phe-Arg-AMC. The class given is biochemical. Particulars: 1 alone; acetate buffer pH 5.5, cat L 20 nM, 1% DMSO. The method in brief: as §1
Series [1] concerns the target human cathepsin B in hBMSC lysates (Homo sapiens, UniProt P07858). The series is described as follows: Cathepsin B activity in hBMSC lysates, Z-Arg-Arg-AMC. The class given is biochemical. Particulars: 1 alone; hBMSC lysate. The method in brief:
(§2)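 Cathepsin B activity was measured in DU145 or hBMSC cell lysates with fluorogenic Z-Arg-Arg-AMC at 100 μM, run in the dark or after the test compound was irradiated for 10 min with a 250 W tungsten halogen lamp (>395 nm, H2O filter). Activity was plotted against log[inhibitor] and fit to a sigmoidal curve to give IC50, with 100% set by the no-inhibitor control.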

The next series has as its target T2, papain (Carica papaya, UniProt P00784).
T2 sequence (P00784 134-345): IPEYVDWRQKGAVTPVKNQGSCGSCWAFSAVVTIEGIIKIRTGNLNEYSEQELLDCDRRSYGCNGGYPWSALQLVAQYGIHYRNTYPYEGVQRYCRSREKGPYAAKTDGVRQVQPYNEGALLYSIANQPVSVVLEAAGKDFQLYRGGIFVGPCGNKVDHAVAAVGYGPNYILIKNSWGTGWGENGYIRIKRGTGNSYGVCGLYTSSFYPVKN
The series is described as follows: Papain inhibition, chromogenic substrate BAPNA. The format is biochemical. Particulars: inhibitor 1 alone; papain 650 nM, phosphate buffer pH 6.5, 11% DMSO.

Series [2] addresses human cathepsin B in DU145 lysates (Homo sapiens, UniProt P07858). The series is described as follows: Cathepsin B activity in DU145 cell lysates, Z-Arg-Arg-AMC. Particulars: 1 alone; DU145 lysate. The class given is biochemical. The method in brief: as §2
For series [3] the following is noted: λirr = 400 nm; cited from earlier work.

Sequence of human cathepsin L (P07711 114-333): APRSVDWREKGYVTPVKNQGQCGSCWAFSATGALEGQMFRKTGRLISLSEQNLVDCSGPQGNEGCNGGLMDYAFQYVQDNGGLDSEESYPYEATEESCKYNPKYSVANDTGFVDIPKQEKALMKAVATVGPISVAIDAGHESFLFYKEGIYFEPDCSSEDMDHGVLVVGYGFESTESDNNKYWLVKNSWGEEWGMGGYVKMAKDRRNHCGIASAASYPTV

As for `CC(=O)N[C@@H](Cc1ccccc1)C(=O)NCC#N` [compound 1, Ac-Phe-NHCH2CN, reference compound], the IC50 worked out at 133 µM at human cathepsin B; 12 µM against human cathepsin K; 72 µM at human cathepsin L; 183 µM in series [1]; 0.638 µM at papain; 182 µM in series [2].

On to `CC#N.CC#N.[Cl-].[Cl-].[Ru+2].c1ccc(-c2ccccn2)nc1.c1ccc(-c2ccccn2)nc1` [cis-[Ru(bpy)2(MeCN)2]Cl2], for which the “overall photoaquation quantum yield ΦR→P” value in series [3] is reported as 0.21.

The term IC50 denotes the concentration that inhibits the measured activity by half. Read a low IC50 as greater potency in that assay.

Values taken from article PMC4027032 (Journal of the American Chemical Society, 2011).
